Experimental data from ChEMBL document CHEMBL1641525, “Antiproliferative and apoptotic sesquiterpene lactones from Carpesium faberi” (Bioorg Med Chem Lett, 2011).
Converted amounts (≈) assume the structure as drawn. The source made the active and inactive calls. The calls are words filed in the database; no cut-off is given here.

How the values were obtained:
MCF7 [1] = assay: Antiproliferative activity against human MCF7 cells after 48 hrs by MTT assay; assay type: functional, cell-based; conditions: MCF7, 48 h
In short: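 MCF-7 (ATCC) grown in DMEM + 10% heat-inactivated FBS, penicillin/streptomycin, 37 °C, 5% CO2. Exponential cells seeded 4.0×10^3/well; after 24 h treated with a range of concentrations for 48 h in the dark. Medium refreshed, then MTT (1 mg/mL) for 4 h; formazan dissolved in DMSO, OD 570 nm. 0.5% DMSO negative control. IC50 from log concentration–viability curves.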

MCF7 [2] = assay: Cell cycle arrest in human MCF7 cells assessed as accumulation at G2/M phase at IC50 concentration after 24 hrs using propidium iodide staining by flow cytometry; assay type: functional, cell-based
MCF7 [3] = assay: Cell cycle arrest in human MCF7 cells assessed as accumulation at sub-G1 phase at IC50 concentration after 24 hrs using propidium iodide staining by flow cytometry; assay type: functional

C=C1C(=O)O[C@@H]2C[C@H](C)C(CCC(C)=O)=CC[C@H]12 [TOMENTOSIN]
IC50 (MCF7 [1]): > 50 µg/mL

C=C1C(=O)O[C@H]2C[C@@](C)(O)C3=CC[C@](C)(O)[C@@H]3C[C@H]12 [GUAIANOLIDE]
Activity (MCF7 [2]): Active
Activity (MCF7 [3]): > 5%
IC50 (MCF7 [1]): 31.7 µg/mL (≈ 120 µM)

COc1cccc2c1C(=O)c1c(O)c3c(c(O)c1C2=O)C[C@@](O)(C(C)=O)C[C@@H]3O[C@H]1C[C@H](N)[C@H](O)[C@H](C)O1 [DAUNORUBICIN]
IC50 (MCF7 [1]): 0.5 µg/mL (≈ 0.948 µM)

C/C(=C\CO)CC[C@@H]1[C@@]2(C)CCCC(C)(C)[C@@H]2CC[C@@]1(C)O
IC50 (MCF7 [1]): 18.6 µg/mL (≈ 60.3 µM)

C=C1C[C@H](O)C[C@]2(C)C[C@H]3OC(=O)[C@@H](C)[C@H]3C[C@@]12O
IC50 (MCF7 [1]): > 50 µg/mL

C=C1C(=O)O[C@@H]2C[C@](C)(O)C3=CC[C@@](C)(O)[C@@H]3C[C@H]12
IC50 (MCF7 [1]): 26.5 µg/mL (≈ 100 µM)

C=C1C(=O)O[C@@H]2C[C@@]3(C)CCCC(=C)[C@]3(O)C[C@H]12 [TELEKIN]
Activity (MCF7 [2]): Active
IC50 (MCF7 [1]): 3 µg/mL (≈ 12.1 µM)

C[C@@H]1C[C@@H]2OC(=O)[C@@H](C)[C@H]2C[C@]2(C)[C@@H](O[C@@H]3O[C@H](CO)[C@@H](O)[C@H](O)[C@H]3O)CC[C@@H]12
IC50 (MCF7 [1]): > 50 µg/mL

O=c1[nH]cc(F)c(=O)[nH]1 [FLUOROURACIL]
IC50 (MCF7 [1]): 14.1 µg/mL (≈ 108 µM)

C=C1C(=O)O[C@H]2C=C(C)[C@@H]3CC[C@](C)(O)[C@@H]3C[C@H]12 [4-EPI-ISOINUVISCOLIDE]
IC50 (MCF7 [1]): 16.3 µg/mL (≈ 65.6 µM)

C=C1C(=O)O[C@H]2C[C@@H](C)[C@@H]3CC[C@H](O)[C@@]3(C)C[C@H]12 [PSEUDOGUAIANOLIDE]
Activity (MCF7 [2]): Active
IC50 (MCF7 [1]): 9.8 µg/mL (≈ 39.1 µM)

C/C(=C\CO)CCC[C@H](C)CCC[C@H](C)CCCC(C)C [TRANS-PHYTOL]
IC50 (MCF7 [1]): > 50 µg/mL

C=C1C(=O)O[C@@H]2C[C@@H](C)[C@@H]3CCC(=O)[C@@]3(C)C[C@H]12
IC50 (MCF7 [1]): 3.9 µg/mL (≈ 15.7 µM)

C=C1C(=O)O[C@H]2C[C@@H](C)[C@@H]3CC[C@H](O)[C@@]3(C)[C@@H](O)[C@H]12 [CARABROLACTONE B]
IC50 (MCF7 [1]): 10.7 µg/mL (≈ 40.2 µM)

C[C@@H]1C(=O)O[C@@H]2C[C@@]3(C)O[C@@H]3C[C@H](O)[C@@]3(C)O[C@@H]3C[C@H]12 [CARABROLACTONE A]
IC50 (MCF7 [1]): > 50 µg/mL

C=C1C(=O)O[C@H]2C[C@](C)(O)C3=CC[C@](C)(O)[C@@H]3C[C@H]12
IC50 (MCF7 [1]): 31.9 µg/mL (≈ 121 µM)

C=C1C(=O)O[C@@H]2C[C@@]3(C)C[C@@H](O)CC(=C)[C@@H]3C[C@H]12 [IVALIN]
IC50 (MCF7 [1]): 12.5 µg/mL (≈ 50.3 µM)

C=C1C(=O)O[C@@H]2C[C@]3(C)[C@@H](CC[C@H](C)OC(C)=O)[C@@H]3C[C@H]12
Activity (MCF7 [2]): Active
Activity (MCF7 [3]): > 5%
IC50 (MCF7 [1]): 9.4 µg/mL (≈ 32.2 µM)

C=C1C(=O)O[C@@H]2C[C@](C)(O)C3=CC[C@](C)(O)[C@@H]3C[C@H]12
IC50 (MCF7 [1]): 38.8 µg/mL (≈ 147 µM)
